Laboratory results: ChEMBL document CHEMBL5230174, “Synthesis and properties of the kojic acid dimer and its potential for the treatment of Alzheimer's disease” (RSC Med Chem, 2023)
Active and inactive are the calls of the source. The rule behind the calls is not given here.

How the values were obtained:
[1] = Antioxidant activity assessed as DPPH radical scavenging activity at 100 uM incubated for 30 mins under dark condition by UV-Vis spectrophotometry; assay type: functional
Procedure, shortened: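 Compound dilutions made in DMSO. 100 μM DPPH in ethanol mixed 9:1 with sample, shaken 30 min in dark at room temperature; absorbance read at 517 nm on plate reader. Scavenging rate calculated from absorbance; triplicate wells, three parallel measurements, three independent experiments.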

[2] = Antioxidant activity assessed as ABTS radical scavenging activity at 100 uM incubated for 6 mins under dark condition by UV-Vis spectrophotometry; assay type: functional
Procedure, shortened: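 Compound dilutions made in DMSO. ABTS (7 mM in water) reacted with 4.96 mM potassium persulfate, 16 h dark at room temperature; working solution adjusted to A734 0.70 ± 0.02. Working solution mixed with sample 9:1, shaken 6 min at room temperature in dark; A734 read on plate reader. Scavenging rate from absorbance; triplicate wells, three independent experiments.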

[3] = Cytotoxicity against mouse BV-2 cells assessed as reduction in cell viability incubated for 24 hrs by MTT assay; assay type: toxicity, cell-based
Procedure, shortened: (§1)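 Cells grown with 10% FBS plus penicillin/streptomycin at 37 °C, 5% CO2 (SH-SY5Y in DMEM/F12; BV-2, HT-22, H9c2 in DMEM; L02 in RPMI 1640). Seeded 1 × 10^4 per well, 24 h, then compound in medium 24 h. MTT (5 mg/mL stock) added 4 h at 37 °C; formazan dissolved in DMSO, A490 read.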

[4] = Cytotoxicity against human SH-SY5Y cells assessed as reduction in cell viability incubated for 24 hrs by MTT assay; assay type: toxicity, cell-based; procedure, shortened: as §1
[5] = Cytotoxicity against mouse HT-22 cells assessed as reduction in cell viability incubated for 24 hrs by MTT assay; assay type: toxicity, cell-based; procedure, shortened: as §1
[6] = Cytotoxicity against rat H9c2 cells assessed as reduction in cell viability incubated for 24 hrs by MTT assay; assay type: toxicity, cell-based; procedure, shortened: as §1
[7] = Cytotoxicity against human L02 cells assessed as reduction in cell viability incubated for 24 hrs by MTT assay; assay type: toxicity, cell-based; procedure, shortened: as §1
[8] = molecular target: Amyloid-beta precursor protein (Homo sapiens) (UniProt P05067); test: Inhibition of HFIP-pretreated human amyloid beta (1 to 42) aggregation at 50 uM incubated for 24 hrs under dark condition by Thioflavin T dye based fluorometric analysis
Sequence of Amyloid-beta precursor protein (Homo sapiens) (P05067 whole entry): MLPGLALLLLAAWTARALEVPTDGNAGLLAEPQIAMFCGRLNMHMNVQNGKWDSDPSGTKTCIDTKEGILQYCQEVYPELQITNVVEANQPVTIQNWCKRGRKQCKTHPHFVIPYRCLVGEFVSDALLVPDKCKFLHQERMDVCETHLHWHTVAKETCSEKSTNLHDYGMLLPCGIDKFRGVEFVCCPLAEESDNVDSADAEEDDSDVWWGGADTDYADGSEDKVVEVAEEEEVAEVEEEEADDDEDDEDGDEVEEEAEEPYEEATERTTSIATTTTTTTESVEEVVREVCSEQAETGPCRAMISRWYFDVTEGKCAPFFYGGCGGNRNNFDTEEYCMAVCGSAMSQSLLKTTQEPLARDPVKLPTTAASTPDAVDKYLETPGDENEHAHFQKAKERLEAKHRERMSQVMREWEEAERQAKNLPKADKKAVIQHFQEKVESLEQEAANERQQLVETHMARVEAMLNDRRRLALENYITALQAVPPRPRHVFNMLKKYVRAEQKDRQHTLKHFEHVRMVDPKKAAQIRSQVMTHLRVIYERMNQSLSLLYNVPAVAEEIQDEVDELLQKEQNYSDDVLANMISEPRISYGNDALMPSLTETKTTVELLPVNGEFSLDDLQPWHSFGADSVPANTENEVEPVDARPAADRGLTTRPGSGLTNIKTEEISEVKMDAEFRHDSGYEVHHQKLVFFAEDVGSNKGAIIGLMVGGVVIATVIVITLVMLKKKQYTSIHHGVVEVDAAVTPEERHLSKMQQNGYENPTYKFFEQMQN
Procedure, shortened: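 HFIP-pretreated human Aβ1–42 dissolved at 1000 μM in 1% NH4OH, sonicated 1 h cold, stored −20 °C, diluted in PBS pH 7.4. Aβ (25 μM final) incubated with compound (50 μM final) or PBS 24 h at 37 °C in dark. Aliquot mixed with 5 μM ThT in Gly-NaOH pH 8.5, shaken 5 min; fluorescence ex 450/em 490 nm. Inhibition = 1 − Fs/F0, background ThT subtracted; three independent experiments.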

[9] = Antioxidant activity assessed as ABTS radical scavenging activity at 50 uM incubated for 6 mins under dark condition by UV-Vis spectrophotometry; assay type: functional
Procedure, shortened: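 ABTS radical cation is generated from 7 mM ABTS and 4.96 mM potassium persulfate, kept dark at room temperature for 16 h, and diluted to A734 0.70 ± 0.02. Samples are serially diluted in DMSO and mixed with working solution, then shaken 6 min at room temperature in the dark before reading A734. Scavenging rate (%) comes from triplicate wells; VC and KA are controls.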

[10] = Antioxidant activity assessed as DPPH radical scavenging activity at 100 uM incubated for 30 mins under dark condition by UV-Vis spectrophotometry relative to kojic acid; assay type: functional
Procedure, shortened: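 Samples serially diluted in DMSO, tested at 400–6.25 μM. Mixed with 100 μM DPPH in ethanol at 9:1 reagent:sample and shaken 30 min in the dark at room temperature. Absorbance read at 517 nm. Scavenging rate (%) is the mean of three independent experiments, each run in triplicate wells.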

[11] = Antioxidant activity assessed as ABTS radical scavenging activity at 100 uM incubated for 6 mins under dark condition by UV-Vis spectrophotometry relative to kojic acid; assay type: functional
Procedure, shortened: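 Samples serially diluted in DMSO, tested at 400–6.25 μM. ABTS (7 mM, water) reacted with 4.96 mM potassium persulfate for 16 h in the dark at room temperature, then diluted to A734 of 0.70 ± 0.02. Working solution mixed 9:1 with sample and shaken 6 min in the dark at room temperature. Absorbance read at 734 nm; scavenging rate (%) is the mean of three independent experiments.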

[12] = system: SH-SY5Y; test: Neuroprotective activity against H2O2-induced oxidative damage in human SH-SY5Y cells assessed as increase in cell viability at 500 uM pretreated for 24 hrs followed by H2O2 challenge for 2 hrs by MTT assay; assay type: functional, cell-based; conditions: time 26.0 hrs
Procedure, shortened: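 SH-SY5Y cells are seeded at 1 × 10^4/well in DMEM/F12 with 10% FBS and grown 24 h. They are pretreated with compound for 24 h, then given 200 μM H2O2 for 2 h. MTT (5 mg/mL stock) is added for 4 h, formazan dissolved in DMSO, and A490 read. Viability is given as % of untreated control, mean ± SEM (n = 3).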

[13] = system: H9c2; test: Neuroprotective activity against H2O2-induced oxidative damage in rat H9c2 cells assessed as increase in cell viability at 125 to 500 uM pretreated for 24 hrs followed by H2O2 challenge for 2 hrs by MTT assay; assay type: functional, cell-based; conditions: dose 125-500 µM, time 26.0 hrs
[14] = system: BV-2; test: Antioxidant activity in mouse BV-2 cells assessed as reduction in H2O2-induced intracellular ROS accumulation at 125 to 500 uM pretreated for 24 hrs followed by H2O2 challenge for 12 hrs by DCFH-DA staining based inverted fluorescence microscopy; assay type: functional, cell-based; conditions: dose 125-500 µM, time 36.0 hrs
Procedure, shortened: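 BV-2 cells (2 × 10^5/well) are pretreated with compound for 24 h, then given 1000 μM H2O2 for 12 h. They are loaded with 10 μM DCFH-DA in serum-free medium for 30 min at 37 °C and washed three times with PBS.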

[15] = system: H9c2; test: Antioxidant activity in rat H9c2 cells assessed as reduction in H2O2-induced intracellular ROS accumulation at 125 to 500 uM pretreated for 24 hrs followed by H2O2 challenge for 4 hrs by DCFH-DA staining based inverted fluorescence microscopy; assay type: functional, cell-based; conditions: dose 125-500 µM, time 28.0 hrs
[16] = system: BV-2; test: Antioxidant activity in mouse BV-2 cells assessed as reduction in H2O2-induced intracellular ROS accumulation by measuring intracellular ROS level at 500 uM pretreated for 24 hrs followed by H2O2 challenge for 12 hrs by DCFH-DA staining based flow cytometry (reference value: 40.7%); assay type: functional; parameters: scale not given: the % may be the effect or the level left; conditions: time 36 hrs
[17] = system: BV-2; test: Antioxidant activity in mouse BV-2 cells assessed as reduction in H2O2-induced intracellular ROS accumulation by measuring intracellular ROS level at 250 uM pretreated for 24 hrs followed by H2O2 challenge for 12 hrs by DCFH-DA staining based flow cytometry (reference value: 40.7%); assay type: functional; parameters: scale not given: the % may be the effect or the level left; conditions: time 36 hrs
[18] = system: BV-2; test: Antioxidant activity in mouse BV-2 cells assessed as reduction in H2O2-induced intracellular ROS accumulation by measuring intracellular ROS level at 125 uM pretreated for 24 hrs followed by H2O2 challenge for 12 hrs by DCFH-DA staining based flow cytometry (reference value: 40.7%); assay type: functional; parameters: scale not given: the % may be the effect or the level left; conditions: time 36 hrs
[19] = Induction of intracellular ROS accumulation in mouse BV-2 cells at 500 uM treated for 24 hrs by DCFH-DA staining based flow cytometry (reference value: 7.15%); assay type: toxicity, cell-based; conditions: bv-2, 24 h
[20] = system: H9c2; test: Antioxidant activity in rat H9c2 cells assessed as reduction in H2O2-induced intracellular ROS accumulation at 125 to 500 uM pretreated for 24 hrs followed by H2O2 challenge for 4 hrs by DCFH-DA staining based flow cytometry; assay type: functional, cell-based; conditions: dose 125-500 µM, time 28.0 hrs
[21] = system: BV-2; test: Antioxidant activity in mouse BV-2 cells assessed as reduction in H2O2-induced ROS burst by measuring increase in SOD activity at 125 to 500 uM treated with compound prior to H2O2 challenge; assay type: functional, cell-based; conditions: dose 125-500 µM
[22] = Metal chelating activity assessed as compound-Fe3+ complex formation by measuring optical responses at 100 uM in presence of FeCl3 by UV-Vis spectroscopy
Procedure, shortened: (§2)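 Compound held at 100 μM in HEPES buffer (pH 7.4). The metal salt (CuSO4, ZnCl2, FeCl2, FeCl3·7H2O, AlCl3, Mn(CH3COO)2, MgSO4, NaCl, KCl or CaCl2) was added at one equivalent, and the UV-vis absorption spectrum was recorded from 200 to 800 nm.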

[23] = system: H9c2; test: Antioxidant activity in rat H9c2 cells assessed as reduction in H2O2-induced ROS burst by measuring increase in SOD activity at 125 to 500 uM treated with compound prior to H2O2 challenge; assay type: functional, cell-based; conditions: dose 125-500 µM
[24] = Metal chelating activity assessed as compound-Cu2+ complex formation by measuring optical responses at 100 uM in presence of CuSO4 by UV-Vis spectroscopy; procedure, shortened: as §2
[25] = Metal chelating activity assessed as compound-Zn2+ complex formation by measuring optical responses at 100 uM in presence of ZnCl2 by UV-Vis spectroscopy; procedure, shortened: as §2
[26] = Metal chelating activity assessed as compound-Fe2+ complex formation by measuring optical responses at 100 uM in presence of FeCl2 by UV-Vis spectroscopy; procedure, shortened: as §2
[27] = Metal chelating activity assessed as compound-Al3+ complex formation by measuring optical responses at 100 uM in presence of AlCl3 by UV-Vis spectroscopy; procedure, shortened: as §2
[28] = Metal chelating activity assessed as compound-Na+ complex formation by measuring optical responses at 100 uM in presence of NaCl by UV-Vis spectroscopy; procedure, shortened: as §2
[29] = Metal chelating activity assessed as compound-K+ complex formation by measuring optical responses at 100 uM in presence of KCl by UV-Vis spectroscopy; procedure, shortened: as §2
[30] = Metal chelating activity assessed as compound-Mg2+ complex formation by measuring optical responses at 100 uM in presence of MgSO4 by UV-Vis spectroscopy; procedure, shortened: as §2
[31] = Metal chelating activity assessed as compound-Ca2+ complex formation by measuring optical responses at 100 uM in presence of CaCl2 by UV-Vis spectroscopy; procedure, shortened: as §2
[32] = Metal chelating activity assessed as compound-Mn2+ complex formation by measuring optical responses at 100 uM in presence of Mn(CH3COO)2 by UV-Vis spectroscopy; procedure, shortened: as §2
[33] = Metal chelating activity assessed as compound-Cu2+ complex formation by measuring increase in absorption band intensity at 475 nm at 100 uM in presence of CuSO4 by UV-Vis spectroscopy
Procedure, shortened: (§3)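 Compound held at 100 μM in HEPES buffer (pH 7.4) and titrated with Cu2+ at 12.5–200 μM (nine levels). UV-vis spectra were followed at 370 and 475 nm. Stoichiometry was taken from a plot of absorbance at 475 nm against the Cu2+:compound ratio.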

[34] = Metal chelating activity assessed as compound-Cu2+ complex formation by measuring decrease in absorption band intensity at 370 nm at 100 uM in presence of CuSO4 by UV-Vis spectroscopy; procedure, shortened: as §3
[35] = Metal chelating activity assessed as compound-Cu2+ complex formation at stoichiometric ratio of 1:1 at 100 uM in presence of CuSO4 by UV-Vis spectroscopy; procedure, shortened: as §3
[36] = Metal chelating activity assessed as compound-Fe2+ complex formation at stoichiometric ratio of 1:1 at 100 uM in presence of FeCl2 by UV-Vis spectroscopy

For `O=c1cc(CO)occ1O` [KOJIC ACID], the Activity [1] was 17.8%, the Activity [2] was 46.8% and the IC50 at 24 h [3] was over 500 µM. The IC50 at 24 h [4] was over 500 µM, the IC50 at 24 h [5] was over 500 µM and the IC50 at 24 h [6] was over 500 µM. For the same compound, the IC50 at 24 h [7] was over 500 µM and the inhibition [8] was 14.6%.

Compound `O=C1O[C@H]([C@@H](O)CO)C(O)=C1O` has an Activity [9] of 39.7%.

`O=c1cc(CO)oc(-c2oc(CO)cc(=O)c2O)c1O` showed an Activity [1] of 50.3%, an Activity [2] of 79.4% and a fold change (FC) [10] of 2. It also gave a fold change (FC) [11] of 2, an Activity [9] of 56% and an IC50 at 24 h [3] of over 500 µM. It also gave an IC50 at 24 h [4] of over 500 µM, an IC50 at 24 h [5] of over 500 µM and an IC50 at 24 h [6] of over 500 µM. For the same compound, the IC50 at 24 h [7] was over 500 µM, the inhibition [8] was 17% and the Activity [12] was “Active”. The Activity [13] was “Active”, the Activity [14] was “Active” and the Activity [15] was “Active”. It also gave an Activity [16] of 21.6%, an Activity [17] of 24.8% and an Activity [18] of 29.4%. The Activity [19] was 14%, the Activity [20] was “Active” and the Activity [21] was “Dose-Dependent Effect”. For the same compound, the Activity [22] was “Active”, the Activity [23] was “Active” and the Activity [24] was “Active”. For the same compound, the Activity [25] was “Active”, the Activity [26] was “Active” and the Activity [27] was “Active”. The Activity [28] was “inactive”, the Activity [29] was “inactive” and the Activity [30] was “inactive”. For the same compound, the Activity [31] was “inactive”, the Activity [32] was “inactive” and the Activity [33] was “Active”. The Activity [34] was “Active”, the Activity [35] was “Active” and the Activity [36] was “Active”.
